Here are results for 13 compounds from paper PMC3625458 (Journal of medicinal chemistry, 2013).

The structures appear in SMILES notation. Entries after “also recorded” stand apart in the source; their conditions may differ. Where only a bound is given, the exact number is not on record here.

One series addresses CDPK1 G128M (Toxoplasma gondii, UniProt Q9BJF5, G128M). Nature of the series: CDPK1 G128M mutant kinase assay, syntide-2 peptide ELISA. It counts as biochemical.
The nature of series [1]: In vitro microsome stability assay. The format is in vitro ADME. The settings on record: rat, liver microsomes.
A further series addresses CDPK1 G128T (Toxoplasma gondii, UniProt Q9BJF5, G128T). Nature of the series: CDPK1 G128T mutant kinase assay, syntide-2 peptide ELISA. The format is biochemical.
A further series has as its target CDPK1 G128S (Toxoplasma gondii, UniProt Q9BJF5, G128S). The experiment in a line: CDPK1 G128S mutant kinase assay, syntide-2 peptide ELISA. The format is biochemical.
For series [2], the target named is human calmodulin dependent kinase II alpha (αCaMKII) (Homo sapiens, UniProt Q9UQM7). The experiment in a line: CaM Kinase II Assay CycLex kit. It counts as biochemical. A digest of the protocol: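 Human αCaMKII activity measured with a commercial CaM kinase II assay kit following the maker's recommendations. Test compound in serial dilutions; all samples run in triplicate. Data normalized and log-transformed, then fit by non-linear regression to a sigmoidal dose-response curve with variable slope to obtain IC50.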

In another series the target is CDPK1 G128A (Toxoplasma gondii, UniProt Q9BJF5, G128A). Nature of the series: CDPK1 G128A mutant kinase assay, syntide-2 peptide ELISA. The format is biochemical.
Series [3] has as its system T. gondii type II Pru-LUC strain. The experiment in a line: Murine infection model of toxoplasmosis. The format is in vivo, mouse. Particulars: 30 days post-infection, 5 mg/kg daily i.p. for 10 days.
The subject of series [4] is T. gondii highly virulent RH strain. The settings on record: cited from earlier work.
Series [5] relates to T. gondii 2F clone of the type I RH strain in HFF cells. The experiment in a line: Inhibition of parasite growth in vitro in HFF monolayers. The format is cell-based, Toxoplasma gondii.

For `Cc1cccc(Cc2nn(C(C)(C)C)c3ncnc(N)c23)c1` [Compound 1, 3-methyl-benzyl pyrazolo [3,4-d] pyrimidine], the half-maximal inhibitory concentration (IC50) is over 10000 nM against CDPK1 G128M; 222 ± 43.7 nM at CDPK1 G128T; 22.9 ± 7.5 nM on CDPK1 G128S; over 10000 nM in series [2]; 13.7 ± 7.1 nM against CDPK1 G128A. The “sensitivity of Met gatekeeper TgCDPK1” value on CDPK1 G128M (Gly to Met) is listed as “completely insensitive”. In [1], the “microsome stability” value is listed as “extremely unstable; also recorded: poor microsome stability”. Further, the “additional decrease in inhibition” value at CDPK1 G128T (Gly to Thr, relative to Ala or Ser) came to 10 fold. Moreover, the “shift in potency vs Gly gatekeeper” value at CDPK1 G128S (Gly to Ser) and on CDPK1 G128A (Gly to Ala) was 3-5 fold in each case. In addition, the “sensitivity of human CamKIIα” value in series [2] (Phe gatekeeper) was “completely resistant”.
For `CC(C)(C)n1nc(Cc2cccc(Cl)c2)c2c(N)ncnc21` [Compound 3, 3-chloro-benzyl pyrazolo [3,4-d] pyrimidine], the “brain tissue cyst burden in surviving mice” value (“brain tissue cyst burden” below) in series [3] was “considerable variation in the reduction of cyst numbers”.
For the compound `CC(C)(C)n1nc(Cc2cccc(Br)c2)c2c(N)ncnc21` [Compound 4, 3-bromo-benzyl pyrazolo [3,4-d] pyrimidine], the microsomal CLint in series [1] was over 350 µL/min/mg.
Consider `CC(C)(C)n1nc(Cc2cccc3ccccc23)c2c(N)ncnc21` [Compound 6, 1-napthylmethyl-PP], for which the parasite burdens entry in [4] (10-fold higher doses, i.p. inoculation) was “modest reduction in parasite burdens”. For the same compound, the “protection against lethal challenge” value in [4] (oral administration, RH strain) is listed as “failed to protect”.
`CC(C)(C)n1nc(Cc2cc(Cl)ccc2F)c2c(N)ncnc21` [Compound 10]: the microsomal CLint in series [1] is 250 µL/min/mg.
Consider `CC(C)n1nc(Cc2cccc(Cl)c2Cl)c2c(N)ncnc21` [Compound 11], for which the “brain tissue cyst burden” value in series [3] is given as “considerable variation in the reduction of cyst numbers”. The compound also came in with an intrinsic metabolic clearance (microsomal CLint) in series [1] of 190 µL/min/mg.
On to `CC(C)(C)n1nc(Cc2cccc(Cl)c2F)c2c(N)ncnc21` [Compound 18], for which the microsomal CLint in series [1] was over 350 µL/min/mg.
On the same count and under the same terms, to `CC(C)(C)n1nc(Cc2ccc(F)c(Cl)c2)c2c(N)ncnc21` [Compound 20] belongs over 350 µL/min/mg; to `CC(C)n1nc(Cc2cc(F)cc(Cl)c2)c2c(N)ncnc21` [Compound 21], over 350 µL/min/mg.
On to `CC(C)(C)n1nc(Cc2cc(F)cc(F)c2)c2c(N)ncnc21` [Compound 24], for which the “brain tissue cyst burden” value in series [3] (5 mg/kg) is “much more potent and uniform protection; also recorded: most effective in reducing the chronic burden of CNS infection”.
For `CC(C)n1nc(C(O)c2cccc(Cl)c2Cl)c2c(N)ncnc21` (centres unmarked) [Compound 25], the microsomal CLint in series [1] came to 68 µL/min/mg. In addition, the “activity against T. gondii” value in series [5] is “inactive”.
For the compound `CC(C)n1nc(C(F)c2cccc(Cl)c2Cl)c2c(N)ncnc21` (centres unmarked) [Compound 26], in [1], the microsomal CLint was 107 µL/min/mg.
`CCc1nc(N)nc(N)c1-c1ccc(Cl)cc1` [pyrimethamine, reference compound]: the “treatment time required to demonstrate potent inhibition of growth” value in [5] (4 h vs 24 h treatment, growth to 72 h) is “at least 24 h”.
